From ChEMBL document CHEMBL1125445, “Bis(maltolato)oxovanadium(IV) is a potent insulin mimic” (J Med Chem, 1992)

Experiments:
Assay type in all cases: functional, organism-based
Rattus norvegicus [1] = organism: Rattus norvegicus; assay: Decrease in plasma insulin (microUnits/mL) in male Wistar rats diabetic treated (DT) group (number of rats = 12) which received compound dissolved in tap water
How it was run: (§1)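 Wistar males, with STZ diabetes from 60 mg/kg i.v. in saline or saline-injected controls. Treated groups got the compound ad libitum in drinking water (1.58 mM) and untreated groups got tap water. Plasma was taken after 4 weeks by centrifuging blood at 20000g for 10 min at 4 °C and kept at -70 °C until assay. Reported as mean ± SEM, with ANOVA then Newman-Keuls.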

Rattus norvegicus [2] = organism: Rattus norvegicus; assay: Decrease food (g/rat/day) intake in male Wistar rats diabetic treated (DT) group (number of rats = 12) which received compound dissolved in tap water
How it was run: (§2)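 Male Wistar rats; diabetes induced by a single tail-vein injection of streptozocin, 60 mg/kg in 0.9% NaCl, and non-diabetic rats got saline. Treated groups drank the compound in tap water (1.58 mM), and untreated groups drank tap water. Food and fluid intake per 24 h per cage was divided by rats per cage. Values at week 4, mean ± SEM, ANOVA/Newman-Keuls.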

Rattus norvegicus [3] = assay: Decrease in fluid (mL/rat/day)-intake-in male Wistar rats diabetic (D) group (number of rats = 11) where the diabetic state was induced by intravenous administration of streptozocin (STZ) at 60 mg/kg; parameters: dose 60 mg/kg; how it was run: as §2
Rattus norvegicus [4] = assay: Decrease in weight(g)in male Wistar rats diabetic (D) group (number of rats = 11) where the diabetic state was induced by intravenous administration of streptozocin (STZ) at 60 mg/kg; parameters: dose 60 mg/kg
How it was run: (§3)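 Male Wistar rats housed 2–3 per cage on a 12 h light/dark cycle with free food and water. Diabetes was induced by i.v. streptozocin, 60 mg/kg in 0.9% NaCl, and controls got saline. Treated groups drank the compound at 1.58 mM in tap water. Body weight was recorded daily and reported at week 4 as mean ± SEM, with ANOVA/Newman-Keuls.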

Rattus norvegicus [5] = assay: Decrease in plasma insulin (microUnits/mL) in male Wistar rats diabetic (D) group (number of rats = 11) where the diabetic state was induced by intravenous administration of streptozocin (STZ) at 60 mg/kg; parameters: dose 60 mg/kg; how it was run: as §1
Rattus norvegicus [6] = organism: Rattus norvegicus; assay: Decrease in plasma glucose (mM) of Male Wistar ratsrecieved an equivalent volume of isotonic saline (C control group); how it was run: as §1
Rattus norvegicus [7] = organism: Rattus norvegicus; assay: Decrease in food intake of male Wistar rats control treated (CT) group (number of rats = 11) which received compound dissolved in tap water; how it was run: as §2
Rattus norvegicus [8] = organism: Rattus norvegicus; assay: Decrease in weight of male Wistar rats control treated (CT) group (number of rats = 11) which received compound dissolved in tap water; how it was run: as §3
Rattus norvegicus [9] = organism: Rattus norvegicus; assay: Decrease in plasma cholesterol (mM) of Male Wistar ratsrecieved an equivalent volume of isotonic saline (C control group); how it was run: as §1
Rattus norvegicus [10] = organism: Rattus norvegicus; assay: Decrease in plasma glucose (mM) of male Wistar rats control treated (CT) group (number of rats = 11) which received compound dissolved in tap water; how it was run: as §1
Rattus norvegicus [11] = organism: Rattus norvegicus; assay: Decrease in plasma insulin (microUnits/mL) of male Wistar rats control treated (CT) group (number of rats = 11) which received compound dissolved in tap water; how it was run: as §1
Rattus norvegicus [12] = organism: Rattus norvegicus; assay: Decrease in plasma triglyceride (mM) of Male Wistar ratsrecieved an equivalent volume of isotonic saline (C control group); how it was run: as §1
Rattus norvegicus [13] = assay: Decrease in food (g/rat/day)in take in male Wistar rats diabetic (D) group (number of rats = 11) where the diabetic state was induced by intravenous administration of streptozocin (STZ) at 60 mg/kg; parameters: dose 60 mg/kg; how it was run: as §2
Rattus norvegicus [14] = organism: Rattus norvegicus; assay: Decrease in fluid intake of male Wistar rats control treated (CT) group (number of rats = 11) which received compound dissolved in tap water; how it was run: as §2
Rattus norvegicus [15] = assay: Decrease in plasma triglyceride (mM)in male Wistar rats diabetic (D) group (number of rats = 11) where the diabetic state was induced by intravenous administration of streptozocin (STZ) at 60 mg/kg; parameters: dose 60 mg/kg; how it was run: as §1
Rattus norvegicus [16] = organism: Rattus norvegicus; assay: Decrease in plasma insulin (microUnits/mL) of Male Wistar ratsrecieved an equivalent volume of isotonic saline (C control group); how it was run: as §1
Rattus norvegicus [17] = organism: Rattus norvegicus; assay: Decrease in plasma cholesterol (mM) in male Wistar rats diabetic treated (DT) group (number of rats = 12) which received compound dissolved in tap water; how it was run: as §1
Rattus norvegicus [18] = organism: Rattus norvegicus; assay: Decrease in plasma triglyceride (mM) in male Wistar rats diabetic treated (DT) group (number of rats = 12) which received compound dissolved in tap water; how it was run: as §1
Rattus norvegicus [19] = organism: Rattus norvegicus; assay: Decrease weight(g) in male Wistar rats diabetic treated (DT) group (number of rats = 12) which received compound dissolved in tap water; how it was run: as §3
Rattus norvegicus [20] = organism: Rattus norvegicus; assay: Decrease in fluid (mL/rat/day)-intake in male Wistar rats diabetic treated (DT) group (number of rats = 12) which received compound dissolved in tap water; how it was run: as §2
Rattus norvegicus [21] = organism: Rattus norvegicus; assay: Decrease in plasma triglyceride (mM) of male Wistar rats control treated (CT) group (number of rats = 11) which received compound dissolved in tap water; how it was run: as §1
Rattus norvegicus [22] = organism: Rattus norvegicus; assay: Decrease in plasma glucose (mM) in male Wistar rats diabetic treated (DT) group (number of rats = 12) which received compound dissolved in tap water; how it was run: as §1
Rattus norvegicus [23] = organism: Rattus norvegicus; assay: Decrease in food intake of Male Wistar ratsrecieved an equivalent volume of isotonic saline (C control group); how it was run: as §2
Rattus norvegicus [24] = assay: Decrease in plasma glucose (mM)in male Wistar rats diabetic (D) group (number of rats = 11) where the diabetic state was induced by intravenous administration of streptozocin (STZ) at 60 mg/kg; parameters: dose 60 mg/kg; how it was run: as §1
Rattus norvegicus [25] = assay: Decrease in plasma cholesterol (mM)in male Wistar rats diabetic (D) group (number of rats = 11) where the diabetic state was induced by intravenous administration of streptozocin (STZ) at 60 mg/kg; parameters: dose 60 mg/kg; how it was run: as §1
Rattus norvegicus [26] = organism: Rattus norvegicus; assay: Decrease in plasma cholesterol (mM) of male Wistar rats control treated (CT) group (number of rats = 11) which received compound dissolved in tap water; how it was run: as §1
Rattus norvegicus [27] = organism: Rattus norvegicus; assay: Decrease in weight of Male Wistar ratsrecieved an equivalent volume of isotonic saline (C control group); how it was run: as §3
Rattus norvegicus [28] = organism: Rattus norvegicus; assay: Decrease in fluid intake of Male Wistar ratsrecieved an equivalent volume of isotonic saline (C control group); how it was run: as §2

Q: With BIS(MALTOLATO)OXOVANADIUM(IV) as the substance, how does the Plasma insulin (Rattus norvegicus [1]) read?
A: 21.9 uUnits ml-1

Q: What about the Food (g rat-1 day-1) (Rattus norvegicus [2]) of the same substance?
A: 37.9

Q: And the Fluid (ml rat-1 day-1) (Rattus norvegicus [3])?
A: 264

Q: What about the WEIGHT (Rattus norvegicus [4]) of the same substance?
A: 349 g

Q: What about the Plasma insulin (Rattus norvegicus [5]) of the same substance?
A: 22 uUnits ml-1

Q: And the Plasma glucose (Rattus norvegicus [6])?
A: 4 mM

Q: What about the Food (g rat-1 day-1) (Rattus norvegicus [7]) of the same substance?
A: 28.8

Q: What about the WEIGHT (Rattus norvegicus [8]) of the same substance?
A: 391 g

Q: What about the Plasma cholesterol (Rattus norvegicus [9]) of the same substance?
A: 1.4 mM

Q: What about the Plasma glucose (Rattus norvegicus [10]) of the same substance?
A: 4.1 mM

Q: And the Plasma insulin (Rattus norvegicus [11])?
A: 21.6 uUnits ml-1

Q: And the Plasma triglyceride (Rattus norvegicus [12])?
A: 1.8 mM

Q: And the Food (g rat-1 day-1) (Rattus norvegicus [13])?
A: 63.5

Q: What about the Fluid (ml rat-1 day-1) (Rattus norvegicus [14]) of the same substance?
A: 43

Q: What about the Plasma triglyceride (Rattus norvegicus [15]) of the same substance?
A: 2.7 mM

Q: What about the Plasma insulin (Rattus norvegicus [16]) of the same substance?
A: 35.6 uUnits ml-1

Q: What about the Plasma cholesterol (Rattus norvegicus [17]) of the same substance?
A: 1.6 mM

Q: And the Plasma triglyceride (Rattus norvegicus [18])?
A: 1.9 mM

Q: And the WEIGHT (Rattus norvegicus [19])?
A: 311 g

Q: What about the Fluid (ml rat-1 day-1) (Rattus norvegicus [20]) of the same substance?
A: 52

Q: And the Plasma triglyceride (Rattus norvegicus [21])?
A: 2.1 mM

Q: And the Plasma glucose (Rattus norvegicus [22])?
A: 7 mM

Q: And the Food (g rat-1 day-1) (Rattus norvegicus [23])?
A: 28.3

Q: And the Plasma glucose (Rattus norvegicus [24])?
A: 13.9 mM

Q: And the Plasma cholesterol (Rattus norvegicus [25])?
A: 2.4 mM

Q: And the Plasma cholesterol (Rattus norvegicus [26])?
A: 1.7 mM

Q: And the WEIGHT (Rattus norvegicus [27])?
A: 404 g

Q: And the Fluid (ml rat-1 day-1) (Rattus norvegicus [28])?
A: 59
